Data as given in ChEMBL document CHEMBL1152517, “Isocombretastatins A: 1,1-diarylethenes as potent inhibitors of tubulin polymerization and cytotoxic compounds” (Bioorg Med Chem, 2009).
pIC50: −log10 of the molar value.

Legend:
[1] = test system: HeLa; experiment: Cytotoxicity against human HeLa cells after 72 hrs by XTT assay; type: functional, cell-based
[2] = test system: A549; experiment: Cytotoxicity against human A549 cells after 72 hrs by XTT assay; type: functional, cell-based; settings: A549, 72 h
[3] = species on record: Bos taurus; experiment: Inhibition of calf brain tubulin polymerization at 20 uM after 20 mins by turbidimetric method
[4] = test system: HT-29; experiment: Cytotoxicity against human HT-29 cells after 72 hrs by XTT assay; type: functional, cell-based; settings: HT-29, 72 h
[5] = test system: HL-60; experiment: Cytotoxicity against human HL60 cells after 72 hrs by XTT assay; type: functional, cell-based; settings: HL-60, 72 h
Outline: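 Cells seeded per well (HeLa 1.5 × 10^3, HT-29 3 × 10^3, A-549 5 × 10^3, HL-60 3 × 10^3). Adherent lines attached for 24 h at 37 °C, 5% CO2. Compound exposure at various concentrations for 72 h. XTT/PMS reagent added, 4 h further incubation, formazan absorbance read at 490 nm (reference 655 nm). IC50 is concentration giving 50% proliferation inhibition. Mean of three independent experiments run in triplicate.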

[6] = species on record: Bos taurus; experiment: Inhibition of calf brain tubulin polymerization at 5 uM after 20 mins by turbidimetric method
[7] = Inhibition of calf brain tubulin polymerization after 20 mins by turbidimetric method; parameters: species or system Bos taurus
Outline: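 Microtubule protein at 1.0 mg/mL in 0.1 M MES, 1 mM EGTA, 1 mM MgCl2, 1 mM β-ME, 1.5 mM GTP, pH 6.7, with 4% DMSO. Preincubated with ligand 30 min at 20 °C, then 10 min on ice. Assembly started by shift from 4 to 37 °C and followed by turbidity at 450 nm. IC50 read graphically as 50% inhibition at 20 min. At least two independent experiments using different protein preparations.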

[8] = species on record: Bos taurus; experiment: Inhibition of calf brain tubulin polymerization at 40 uM after 20 mins by turbidimetric method

| SMILES | pIC50 [1] | pIC50 [2] | inhibition [3] [%] | pIC50 [4] | pIC50 [5] | inhibition [6] [%] | pIC50 [7] | inhibition [8] [%] |
| --- | --- | --- | --- | --- | --- | --- | --- | --- |
| COc1ccc(C(O)c2ccc3c(ccn3C)c2)c(OC)c1OC (stereo not drawn) | 5.60 | < 5.00 | 9 |  |  |  |  |  |
| COc1ccc(C(=O)c2ccc3ccccc3c2)c(OC)c1OC |  | < 5.00 | 4 | < 5.00 | 5.48 |  |  |  |
| COc1ccc(C(=O)c2cc(OC)c(OC)c(OC)c2)cc1N | 7.52 | 7.24 |  | 7.49 | 7.52 | 81 | 5.82 |  |
| COc1ccc(C(=O)c2cc(OC)c(OC)c(OC)c2)cc1[N+](=O)[O-] | 5.60 | < 5.00 | 12 | 5.54 | 5.74 |  |  |  |
| COc1cc(C(O)c2ccc3ccccc3c2)cc(OC)c1OC (stereo not drawn) |  |  |  |  |  |  |  | 0 |
| C=C(c1ccc(OC)c([N+](=O)[O-])c1)c1ccc(OC)c(OC)c1OC | 7.49 | < 5.00 | 12 | 5.54 | 5.59 |  |  |  |
| COc1ccc(C(=O)c2cc(OC)c(OC)c(OC)c2)cc1 | 7.43 | 5.51 | 20 | 6.54 | 6.57 |  |  |  |
| CCn1ccc2cc(C(=O)c3cc(OC)c(OC)c(OC)c3)ccc21 |  |  | 95 | 7.47 |  |  | 5.24 |  |
| COc1cc(C(O)c2ccc3c(ccn3C)c2)cc(OC)c1OC (stereo not drawn) |  |  | 86 |  |  |  | 4.74 |  |
| CCn1ccc2cc(C(O)c3ccc(OC)c(OC)c3OC)ccc21 (stereo not drawn) | > 6.00 | < 5.00 | 0 | < 5.00 | < 5.00 |  |  |  |
| COc1cc(C(=O)c2ccc3ccccc3c2)cc(OC)c1OC | 7.36 |  |  |  |  |  | 5.96 | 100 |
| C=C(c1ccc(OC)c(N)c1)c1ccc(OC)c(OC)c1OC | 7.22 | 5.57 | 32 | 6.48 | 6.64 |  |  |  |
| C=C(c1ccc2c(ccn2CC)c1)c1ccc(OC)c(OC)c1OC | < 6.00 | < 5.00 | 34 | < 6.00 |  |  |  |  |
| C=C(c1ccc(OC)cc1)c1ccc(OC)c(OC)c1OC | 6.52 | < 5.00 | 16 | 5.49 | 6.32 |  |  |  |
| COc1ccc(C(=O)c2ccc(OC)c(OC)c2OC)cc1 | 5.74 | < 5.00 | 7 | 5.51 | 5.70 |  |  |  |
| CCn1ccc2cc(C(O)c3cc(OC)c(OC)c(OC)c3)ccc21 (stereo not drawn) | > 6.00 | < 5.00 | 41 | < 5.00 | > 6.00 |  |  |  |
| COc1cc(C(=O)c2ccc3c(ccn3C)c2)cc(OC)c1OC | 7.46 |  |  |  |  |  | 5.10 | 98 |
| C=C(c1cc(OC)c(OC)c(OC)c1)c1ccc2ccccc2c1 | 6.52 | 6.44 | 82 | 6.60 | 6.04 |  | 4.82 |  |
| C=C(c1ccc(OC)c(O)c1)c1ccc(OC)c(OC)c1OC | 7.46 | 6.66 | 86 | 6.51 | 6.62 |  | 4.91 |  |
| COc1ccc(C(O)c2ccc3ccccc3c2)c(OC)c1OC (stereo not drawn) | < 5.00 | < 5.00 | 0 | < 5.00 |  |  |  |  |
| C=C(c1cc(OC)c(OC)c(OC)c1)c1ccc2c(ccn2CC)c1 | 7.77 |  | 83 | 7.46 |  |  | 5.22 |  |
| C=C(c1ccc2ccccc2c1)c1ccc(OC)c(OC)c1OC | 6.70 |  | 11 | < 5.00 |  |  |  |  |
| CCn1ccc2cc(C(=O)c3ccc(OC)c(OC)c3OC)ccc21 | 6.35 | < 5.00 | 47 | < 6.00 | < 6.00 |  | 5.25 |  |
| COc1ccc(C(=O)c2ccc3c(ccn3C)c2)c(OC)c1OC | 7.52 | 6.30 | 40 | 7.52 |  |  |  |  |
| COc1cccc2c1C(=O)c1c(O)c3c(c(O)c1C2=O)C[C@@](O)(C(=O)CO)C[C@@H]3O[C@H]1C[C@H](N)[C@H](O)[C@H](C)O1 [DOXORUBICIN] | 6.72 | 6.54 |  | 6.62 | 7.57 |  |  |  |
| COc1ccc(C(=O)c2cc(OC)c(OC)c(OC)c2)cc1O [PHENSTATIN] |  | 6.54 | 94 | 5.74 | 7.51 |  | 5.60 |  |
| COc1ccc(/C=C\c2cc(OC)c(OC)c(OC)c2)cc1O [COMBRETASTATIN A4] |  |  |  |  | 8.70 |  | 5.52 |  |
